# Source: PubChem
# HIV Env fusion – inhibitors of HIV Env-mediated cell fusion; HeLa-JRFL Env/CEM21 cell fusion, luciferase; inhibition, % at 12.3 µM; 1.1% of 360,000 active;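 active = mean replicate inhibition score of at least 50 and every replicate individually at or above 50; inconclusive = only one of the two criteria met; inactive = mean below 50 and not all replicates reaching 50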;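 note: 0% = plate neutral controls and 100% = maraviroc near 300 nM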
# PAX8 inh HTS – inhibitors of PAX8 transcriptional activity in RMG-I cells. inhibition, % at 12.6 µM. 1.2% of 360,000 active. RMG-I TPO-luciferase reporter, SteadyGlo, 24 h;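 active = mean replicate inhibition at least 60% with every replicate also reaching 60%; inconclusive = only one of the two criteria is met; inactive = mean below 60% and not all replicates reaching 60%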;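 note: luciferase light reporting Pax8 driven TPO promoter activity; plate controls were median of neutral control wells for no effect and mitoxantrone controls for full effect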
# EWS-Fli inh – blocks EWS/Fli oncoprotein-driven transcription; A673 NR0B1-luciferase reporter, viability-normalised; inhibition, % at 12.6 µM; 0.67% of 350,000 active;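 active = mean inhibition of at least 50% after viability correction, with every replicate also passing that limit; inconclusive = mean reaches 50% but only one of two replicates passes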;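 note: firefly luciferase signal divided by Alamar Blue viability fluorescence both relative to DMSO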
# FN deposit inh – fibronectin deposition inhibition; AH1F fibroblasts, Alexa488-fibronectin deposition fluorescence, overnight; 0.086% of 350,000 active; inhibition, % at 12.6 µM;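 active = mean inhibition across replicates of 30% or more, regardless of how many single replicates reach that level; inconclusive = mean under 30% yet at least half of replicates reach 30%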;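 note: positive control wells lacked labelled fibronectin entirely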
#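 Material: AH1F fibroblast monolayer depositing Alexa488-labelled fibronectin into matrix | Input: 10000 AH1F cells/well | Medium: DMEM plus 2% serum, read in PBS | Reagent: Alexa488-fibronectin, 24 nM final in well | Compound dosing: One dose per compound, pinned | Schedule: 1 h adhesion, overnight exposure | Measured by: Fluorescence at 485 nm excitation, 525 nm emission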
# PGC1a acetyl inh – modulators of PGC1a acetylation; 0.17% of 350,000 active; U2OS PGC1a acetylation, AlphaScreen anti-acetyl-lysine; with virally co-expressed GCN5 acetyltransferase; inhibition, % at 15.6 µM;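 active = every replicate shows inhibition of at least 40%; inconclusive = mean inhibition at least 40% but some replicate below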;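 note: 0% = neutral control wells and 100% = positive control wells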
# F508del corr – CFTR F508del correction in bronchial cells. 0.36% of 350,000 active. CFBE cells, YFP halide quenching; stimulated with forskolin plus potentiator P3; % fluorescence drop versus neutral controls. activity (quench increase), % at 7.58 µM;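 active = mean added fluorescence quench of at least 8% versus neutral control, with both replicates also reaching 8%; inconclusive = only one of the mean or replicate conditions met; inactive = mean below 8% and not both replicates reaching 8%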;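 note: cells transiently co-express mutant CFTR-F508del with the halide-sensitive YFP; corrector assay measuring rescue of mutant channel to the surface after 24 h compound exposure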
# * = called active by the depositor; ? = inconclusive; . = no result shown; [ ] = another dose, or the depositor's remark. This is a sample that favours compounds with a hit; in the whole collection about 2.3% have one here.
SMILES,HIV Env fusion,PAX8 inh HTS,EWS-Fli inh,FN deposit inh,PGC1a acetyl inh,F508del corr
COc1ccc(CN(C)C[C@H]2Oc3ccc(NS(=O)(=O)c4c(C)noc4C)cc3C(=O)N([C@H](C)CO)C[C@H]2C)cc1,13[16.7 µM],.,-4,.,-4,3
CNC[C@@H]1Oc2cc(C#CC3CCCCC3)ccc2S(=O)(=O)N([C@@H](C)CO)C[C@@H]1C,28[16.7 µM],92*,56*,2,-14,0
O=C(CCCl)Nc1nc2c(s1)CCc1ccccc1-2,21,43,8,12,.,8.8*
C[C@@H]1CN([C@@H](C)CO)C(=O)c2c(c3ccccc3n2C)-c2ccccc2CO[C@@H]1CN(C)C(=O)CCN(C)C,-8[16.7 µM],-12,-10,5,-30,2
Cc1ccc(S(=O)(=O)N2CCC(=O)N(CCOC(=O)Nc3cccc(Cl)c3)CC2)cc1,92*,19,8,5,-5,-2
CNC[C@H]1Oc2ncc(C#CC3(O)CCCC3)cc2C(=O)N([C@H](C)CO)C[C@H]1C,-1[16.7 µM],-14,-2,.,-2,1
C[C@H](CO)N1C[C@H](C)[C@@H](CN(C)Cc2ccc(-c3ccccc3)cc2)Oc2c(NC(=O)CCC(F)(F)F)cccc2C1=O,.,.,.,-4,.,.
COc1ccc(C(=O)Nc2ccc(-c3ccc(C)o3)cc2)cc1S(=O)(=O)N1CCOCC1,63*,18,.,-9,-2,.
CCN(CC)c1ccc(C(=O)NNC(=O)CCNC(=O)c2ccccc2)cc1,.,-21,-10,-3,15,-1
COc1ccc(CN(C)C[C@H]2OCCCC[C@H](C)Oc3ccc(NC(=O)Nc4ccc(C(F)(F)F)cc4)cc3C(=O)N([C@@H](C)CO)C[C@@H]2C)cc1,?,106*,71*,.,9,7
CCCCCCCCCCCCCCCC(=O)OCC1OC(n2ccc(N)nc2=O)C(O)C1O (stereo unspecified),75*,13,38,-7,-1,-1
COc1ccc2c3c([nH]c2c1)[C@@H](CO)N(C(=O)c1ccccc1)CC31CN(C)C1,.,.,-1,.,-2,0
Cc1cc(C)c(S(=O)(=O)/N=C2\C=C(Nc3ccc(C(=O)O)cc3)C(=O)c3ccccc32)c(C)c1,73*,?,-37,2,13,-2
CC(C)CN=C(NS(=O)(=O)c1ccccc1)C(Cl)(Cl)Cl,-53,100*,45,2,.,.
Cc1ccc(Cl)cc1NC1=C/C(=N\S(=O)(=O)c2cccs2)c2ccccc2C1=O,112*,104*,45,.,8,0
OC[C@H]1O[C@H](OCCc2ccc(O)cc2)[C@H](O)[C@@H](O)[C@@H]1O,-35,-4,-3,10,.,1
COc1ccc(-c2cc(=O)oc3c(C)c(OCC(=O)N(C)C)ccc23)cc1,21,3,14,-2,1,-1
Cc1ccc(-c2csc(Cc3nc(-c4cc5ccccc5oc4=O)cs3)n2)cc1,.,.,5,.,6,2
Cc1ccc(S(=O)(=O)Nc2ccc3c(c2)C(=O)N([C@H](C)CO)C[C@@H](C)[C@H](CN(C)Cc2ccc(Cl)c(Cl)c2)OCCCC[C@H](C)O3)cc1,29[16.7 µM],96*,29,-29,11,0
C[C@@H]1CN([C@H](C)CO)C(=O)c2cc(/C=C/c3ccccc3)cnc2O[C@@H]1CN(C)C(=O)NC1CCCCC1,3[16.7 µM],-5,2,2,6,0
C[C@H]1CCCCO[C@@H](CN(C)S(=O)(=O)c2ccc(F)cc2)[C@@H](C)CN([C@@H](C)CO)C(=O)c2cc(NS(=O)(=O)c3ccc(Cl)cc3)ccc2O1,34[16.7 µM],69*,-4,0,-2,0
C[C@@H]1CN([C@H](C)CO)C(=O)c2cc(NC(=O)Nc3ccccc3)ccc2O[C@@H](C)CCCCO[C@H]1CN(C)C(=O)NC1CCCCC1,.,.,.,17,.,.
CN(C)C(=O)C[C@H]1CC[C@H]2[C@@H](COc3ccc(NC(=O)c4ccc(F)cc4)cc3C(=O)N2C)O1,4[16.7 µM],-6,-7,-13,.,.
CCN(C)C[C@@H]1Oc2cc(C#CCC3CCCC3)ccc2S(=O)(=O)N([C@@H](C)CO)C[C@H]1C,-5[16.7 µM],18,9,.,6,-2
COc1ccccc1CNC(=O)C[C@H]1CC[C@H]2[C@H](COc3ccc(NC(=O)Nc4ccc(F)c(F)c4)cc3C(=O)N2C)O1,.,25,-2,9,0,1
SMILES,HIV Env fusion,PAX8 inh HTS,EWS-Fli inh,FN deposit inh,PGC1a acetyl inh,F508del corr
O=C(Nc1nc(-c2cccs2)c(-c2cccs2)s1)C1(c2ccccc2)CC1,.,102*,5,1,3,3
O=C1CN(C(=O)c2ccc(Br)o2)C(c2ccccc2)c2cc(Cl)ccc2N1 (stereo unspecified),58*,33,16,-3,-18,-3
C[C@@H]1CN([C@H](C)CO)S(=O)(=O)c2ccc(C#CC3CC3)cc2O[C@H]1CN(C)Cc1ccccn1,34[16.7 µM],.,?,13,-23,17*
O=C(C[C@@H]1CC[C@H]2NC[C@H](O)COC[C@@H]2O1)NCc1ccc(Oc2ccccc2)cc1,-6[16.7 µM],1,-2,-7,-3,-1
C#Cc1ccc([C@@H]2C=C(C(=O)N3CCCCCCC3)O[C@H](OCC)[C@H]2CCCO)cc1,25[16.7 µM],-3,3,.,-19,1
CCNC(=O)C[C@@H]1CC[C@@H]2[C@@H](COc3ccc(NC(=O)c4cc(C)on4)cc3C(=O)N2C)O1,9[16.7 µM],-4,8,-13,6,2
CCc1ccc(S(=O)(=O)/N=C2\C=C(Nc3cccc(C(=O)O)c3)C(=O)c3ccccc32)cc1,1,-25,-87,3,.,1
Cc1cc(C(=O)Nc2cccc3c2O[C@H](CN(C)Cc2ccc(-c4ccccc4)cc2)[C@H](C)CN([C@@H](C)CO)C3=O)n(C)n1,.,11,-7,.,2,5
Cc1cccc(COC[C@H](CC(C)C)N2CCN(C(=O)c3ccc(C(C)(C)C)cc3)CCC2=O)c1,-3,-7,-2,.,.,-2
C[C@@H]1CN([C@@H](C)CO)C(=O)Cc2cc(NC(=O)Cc3ccccc3)ccc2O[C@H]1CN(C)Cc1ccc(-c2ccccc2)cc1,-26[16.7 µM],79*,20,.,-1,-1
C[C@H](CO)N1C[C@H](C)[C@H](CN(C)C(=O)Nc2ccc3c(c2)OCO3)Oc2c(NC(=O)Nc3ccccc3)cccc2C1=O,2[16.7 µM],72*,-35,.,5,1
O=C(NCc1ccccc1)[C@]1(Cc2ccccc2)N=C(c2ccc(OCCCO)cc2)O[C@@H]1c1ccccc1,36[16.7 µM],94*,30,.,-25,-1
O=C1/C(=C\c2ccccc2)SC(=S)N1CCC(=O)N1CCCCC1CCO (stereo unspecified),-1,48,.,11,8,-1
Cc1cc(C)nc(Nc2nc(C(N)Cc3ccc(Cl)cc3)cs2)n1 (stereo unspecified),-34,-12,-12,-7,3,2
Cc1sc2ncnc(SC(C)C(=O)N3c4ccccc4Sc4ccccc43)c2c1C (stereo unspecified),41,15,90*,.,.,.
COc1ccc(OC)c(N/C(N)=N/c2nc(C)cc(C)n2)c1,-1,16,-4,-4,.,8.9*
